# Compounds with a hit are over-represented: about 1.8% of the library has one in this group of screens.
# CHOP UPR activ: activators of apoptotic CHOP UPR arm, primary screen, cell-based, CHO-CHOP luciferase reporter, luminescence, uHTS; UPR activation; percent of tunicamycin response over DMSO baseline; activation, % at 10 µM; 330,000 tested, 0.34% active;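 active = at 10 µM dose, activation of 40% or more, normalized to positive control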;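 note: 100% = tunicamycin at 10 µg/mL and 0% = DMSO alone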
#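 Assay system: CHO-CHOP cells, stable luciferase reporter of PERK-eIF2a-CHOP signalling / Buffer or medium: F12 plus 10% serum / Compound dosing: one dose, 10 µM in 0.5% DMSO / Times: 6 h compound treatment, 37 °C / Technique: luciferase luminescence / Read-out: % reporter activation, DMSO baseline versus tunicamycin full activation / Benchmarks: tunicamycin and DMSO controls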
# 697 NFkB inh: inhibitors of PMA/ionomycin-induced NF-kB reporter, 697 cells, primary screen, B-cell NF-kB inhibitor project, cell-based, luminescence, uHTS; 330,000 tested, 0.33% active; inhibition, % at 4 µM; 697 B-cell NF-kB luciferase reporter, 16 h; in the data active = inhibition above about 35%
# Jurkat NFkB inh: inhibitors of induced NF-kB luciferase reporter, primary screen, TCR NF-kB activation inhibitor project, cell-based, luminescence, uHTS. Jurkat, PMA/ionomycin-induced NF-kB luciferase reporter. inhibition, % at 4 µM. 330,000 tested, 0.53% active. AID 435003, 2010; in the data active = inhibition above about 50%
# CRFBP-R2 block: antagonists of CRF-BP/CRF-R2 complex, primary screen, cell-based, HEK293, calcium dye fluorescence, uHTS | 350,000 tested, 0.59% active | CRF-induced calcium fluorescence | inhibition, % at 11.8 µM;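 active = inhibition of the ligand-induced calcium signal above about 50% at the single tested concentration, limit read from the data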
# UPR XBP1 act: activators of adaptive XBP1 UPR arm, primary screen, cell-based, CHO-XBP1 luciferase reporter, luminescence, uHTS | IRE1-XBP1 UPR activation; percent of tunicamycin response, DMSO as zero | activation, % at 20 µM | 330,000 tested, 0.33% active;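 active = versus positive control, 20 µM dose yields 30% or more activation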;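 note: 100% = tunicamycin at 10 µg/mL and 0% = DMSO only wells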
#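 Test system: CHO-XBP1 luciferase reporter cells | Buffer or medium: Serum-containing F12 medium, 10% FBS | Schedule: 6 h compound exposure at 37 °C, 5% CO2 | Detection: Steady-Glo luciferase glow luminescence, 10 min after reagent addition | Read-out basis: Activation, % of tunicamycin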
# UPR CHOP confirm: activators of apoptotic CHOP UPR arm, confirmation, cell-based, CHO-CHOP luciferase reporter, single concentration | shares compounds with CHOP UPR activ | CHO-CHOP cells, CHOP-luciferase reporter luminescence; percent of tunicamycin response, DMSO as zero | activation, % at 10 µM | 1,000 tested, 64% active; in the data active = activation above about 33%;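 note: 0% = DMSO wells and 100% = tunicamycin 10 µg/mL wells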
# Starred values were filed as active, the others as inactive; nt = no result given.
SMILES,CHOP UPR activ,697 NFkB inh,Jurkat NFkB inh,CRFBP-R2 block,UPR XBP1 act,UPR CHOP confirm
Cc1ccc(O)c(CP(=O)(c2ccccc2)c2ccccc2)c1,1,19,2,0,-2,nt
O=C1c2cc(F)ccc2-n2c1nc1ccccc1c2=O,77*,-46,46,-5,12,30
CCCCC(=O)/C=C/n1c(=S)oc2ccccc21,120*,-64,0,-5,-1,21
COc1ccc(/C=C/C(=O)c2ccc([N+](=O)[O-])o2)cc1OC,82*,-17,26,-69,-8,-1
CCOc1cc(/C=C2\CN(CC)C/C(=C\c3ccc(O)c(OCC)c3)C2=O)ccc1O,78*,-35,44,-4,-5,86*
CCOc1ccc2nc(Cl)c(C3CC(c4ccccc4)=NN3C(=O)c3ccco3)cc2c1 (centres undefined),124*,14,-6,nt,122*,-1
CCN(C(=O)CC(C)C)c1nnc(Cn2nnc3ccccc32)s1,1,-20,13,-12,3,nt
O=C(COC(=O)c1cc(Br)ccc1O)c1ccc(F)cc1,2,-21,2,2,11,nt
COc1cc(NC(=O)CNc2cccc(S(=O)(=O)N3CCOCC3)c2)cc(OC)c1,41*,-13,11,3,4,-2
O=C(c1ccco1)N1CCN(c2ncnc3scc(-c4ccc(Cl)cc4)c23)CC1,nt,nt,nt,6,nt,nt
CCOc1ccc2nc(SC3CC(=O)N(c4ccc(OC)cc4)C3=O)sc2c1 (centres undefined),45*,-30,-31,-8,-7,24
COc1ccc(-n2nc3c(c2NC(=O)CCl)CSC3)cc1,49*,-14,7,-1,-5,4
Cc1nc([N+](=O)[O-])c(Br)n1CC(=O)c1ccc2ccccc2c1,144*,12,15,-37,2,104*
O=C(CN1CCc2ccccc2C1)Nc1ccccc1C(=O)NC1CC1,2,3,3,-15,-3,nt
Cc1ccc(C(=O)N2CCN(C)CC2)cc1S(=O)(=O)N1CCCCCC1,0,-11,13,1,-3,nt
CCCCCCN(C(=O)CCCN1C(=O)NC(c2ccc([N+](=O)[O-])cc2)C(C(=O)OCc2ccccc2)=C1C)C(C)C(=O)NCCCC (centres undefined),13,-12,nt,-14,6,nt
CCOc1cc(/C=C2\C(=O)ON=C2c2ccccc2)ccc1OC,1,11,-18,-25,-4,nt
Cc1nc([N+](=O)[O-])c(Br)n1CC(=O)c1ccc(Br)cc1,75*,-5,9,-11,-3,43*
COc1cccc(OC)c1C(=O)Nc1ccc(C(=O)NCc2ccccc2)cc1,1,-5,0,13,-6,nt
CC(C)N1CCC(=NNc2ccc(S(=O)(=O)N3CCOCC3)cc2[N+](=O)[O-])CC1,2,14,11,12,-3,nt
O=C(Cc1ccc(F)cc1)NC1CCSC1=O (centres undefined),41*,1,-4,-6,2,-2
CCOC(=O)C1=CNS(=O)(=O)NC1c1ccc2ccccc2c1 (centres undefined),0,10,nt,6,-2,nt
CC(C)(C)C1=CC(=O)C(=O)C(C(C)(C)C)=C1,144*,-2,2,14,0,326*
Cc1noc(C)c1S(=O)(=O)N(C)C[C@H]1Oc2ccc(NS(=O)(=O)c3ccccc3)cc2C(=O)N([C@H](C)CO)C[C@@H]1C,1,0,-5,3,-4,nt
CCc1nn2c(=O)c(S(=O)(=O)Nc3ccc(C(C)C)cc3)c(C)nc2s1,1,-25,-14,1,0,nt
COc1ccc(CNC(=O)O[C@]23C[C@H]4C(=O)N(c5ccccc5)C(=O)[C@H]4C[C@@]2(O)CN(S(=O)(=O)c2ccc(C)cc2)C3)cc1OC,nt,nt,nt,6,nt,nt
Cc1ccc(SC(=O)c2c(C)noc2-c2cc(C)on2)cc1,57*,-2,-3,-9,-4,18
COc1ccc(OC)c(N=Cc2c(O)c3ccccc3oc2=O)c1,134*,3,-9,-22,219*,114*
Cc1nn(C(C)(C)C)c(OC(=O)c2ccco2)c1Sc1ccccc1,1,18,-2,3,1,nt
O=C(CSc1ccccc1)NCC1(N2CCCCC2)CCCCC1,0,-1,-2,-5,-5,nt
